Measured values as given in ChEMBL document CHEMBL3351702, “Design, synthesis and characterization of fluoro substituted novel pyrazolylpyrazolines scaffold and their pharmacological screening” (Eur J Med Chem, 2014).
In brackets after ≈: the same amount, converted by molar mass.

How the values were obtained:
Plasmodium falciparum = test: Antimalarial activity against chloroquine ane quinine-sensitive ring stage of Plasmodium falciparum assessed as inhibition of parasite growth after 48 hrs; type: functional, organism-based
Summary of the method: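 P. falciparum field strain from a Surat hospital, cultured by a modified Trager–Jensen method and synchronized with 5% D-sorbitol at ring stage. Rings at 1–2% parasitaemia and 2.5% haematocrit in hypoxanthine-free RPMI-1640 with 10% human plasma. Exposed to 7 concentrations, diluted from DMSO stocks, for one 48 h cycle at 37 °C. Growth inhibition % measured; IC50 by interpolation; duplicate runs, mean reported.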

Salmonella typhi = test: Antimicrobial activity against Salmonella typhi MTCC 98 assessed as absence of visible growth after 24 to 48 hrs by broth micro dilution method; type: functional, Salmonella enterica subsp. enterica serovar Typhi; details: Salmonella enterica
Aspergillus fumigatus = test: Antimicrobial activity against Aspergillus fumigatus MTCC 3008 assessed as absence of visible growth after 24 to 48 hrs by broth micro dilution method; type: functional
Summary of the method: (§1)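 Fungal broth microdilution following NCCLS, in Sabouraud dextrose broth, with compounds diluted from DMSO and inoculum adjusted to 10⁸ CFU/mL by turbidity. Growth read at 24 and 48 h. MIC is the highest dilution preventing turbidity after spot subculture. Griseofulvin and nystatin were the references.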

Candida albicans = test: Antimicrobial activity against Candida albicans MTCC 227 assessed as absence of visible growth after 24 to 48 hrs by broth micro dilution method; type: functional; summary of the method: as §1
Streptococcus pneumoniae = test: Antimicrobial activity against Streptococcus pneumoniae MTCC 1936 assessed as absence of visible growth after 24 to 48 hrs by broth micro dilution method; type: functional
Clostridium tetani = test: Antimicrobial activity against Clostridium tetani MTCC 449 assessed as absence of visible growth after 24 to 48 hrs by broth micro dilution method; type: functional
Escherichia coli = test: Antimicrobial activity against Escherichia coli MTCC 443 assessed as absence of visible growth after 24 to 48 hrs by broth micro dilution method; type: functional
Vibrio cholerae = test: Antimicrobial activity against Vibrio cholerae MTCC 3906 assessed as absence of visible growth after 24 to 48 hrs by broth micro dilution method; type: functional
[1] = system: Mycobacterium tuberculosis; test: Antituberculosis activity against Mycobacterium tuberculosis H37Rv assessed as inhibition of colony formation at 250 ug/ml after 4 weeks of incubation; type: functional; details: 672 h
Bacillus subtilis = test: Antimicrobial activity against Bacillus subtilis MTCC 441 assessed as absence of visible growth after 24 to 48 hrs by broth micro dilution method; type: functional

Compound | IC50 (Plasmodium falciparum) [µg/mL] | MIC (Salmonella typhi) [µg/mL] | MIC (Aspergillus fumigatus) [µg/mL] | MIC (Candida albicans) [µg/mL] | MIC (Streptococcus pneumoniae) [µg/mL] | MIC (Clostridium tetani) [µg/mL] | MIC (Escherichia coli) [µg/mL] | MIC (Vibrio cholerae) [µg/mL] | inhibition at 250 µg/mL [1] [%] | MIC (Bacillus subtilis) [µg/mL]
Cc1nn(-c2ccccc2)c(Oc2cccc(F)c2)c1C1CC(c2ccc(F)cc2)=NN1c1ccc(Br)cc1 (stereo not drawn) | 0.06 (≈ 0.102 µM) | 200 (≈ 342 µM) | > 1000 | 250 (≈ 427 µM) | 500 (≈ 854 µM) | 250 (≈ 427 µM) | 500 (≈ 854 µM) | 125 (≈ 214 µM) | 56 | 250 (≈ 427 µM)
O=C(O)c1cn(C2CC2)c2cc(N3CCNCC3)c(F)cc2c1=O [CIPROFLOXACIN] | – | 25 (≈ 75.4 µM) | – | – | 25 (≈ 75.4 µM) | – | 25 (≈ 75.4 µM) | 25 (≈ 75.4 µM) | – | –
Cc1nn(-c2ccccc2)c(Oc2ccc(F)cc2)c1C1CC(c2ccc(F)cc2)=NN1c1ccc(F)cc1 (stereo not drawn) | 0.022 (≈ 0.0419 µM) | 250 (≈ 477 µM) | > 1000 | 200 (≈ 381 µM) | 100 (≈ 191 µM) | 250 (≈ 477 µM) | 500 (≈ 953 µM) | 200 (≈ 381 µM) | 40 | 500 (≈ 953 µM)
Cc1nn(-c2ccccc2)c(Oc2ccccc2F)c1C1CC(c2ccc(F)cc2)=NN1c1ccc(Br)cc1 (stereo not drawn) | 0.088 (≈ 0.15 µM) | 200 (≈ 342 µM) | 1000 (≈ 1710 µM) | 250 (≈ 427 µM) | 250 (≈ 427 µM) | 500 (≈ 854 µM) | 100 (≈ 171 µM) | 500 (≈ 854 µM) | 94 | 200 (≈ 342 µM)
C=C[C@H]1CN2CC[C@H]1C[C@H]2[C@H](O)c1ccnc2ccc(OC)cc12 [QUININE] | 0.268 (≈ 0.826 µM) | – | – | – | – | – | – | – | – | –
CC1(C)S[C@@H]2[C@H](NC(=O)[C@H](N)c3ccccc3)C(=O)N2[C@H]1C(=O)O [AMPICILLIN] | – | 100 (≈ 286 µM) | – | – | 100 (≈ 286 µM) | 250 (≈ 715 µM) | 100 (≈ 286 µM) | 100 (≈ 286 µM) | – | 250 (≈ 715 µM)
COC1=CC(=O)C[C@@H](C)[C@]12Oc1c(Cl)c(OC)cc(OC)c1C2=O [GRISEOFULVIN] | – | – | 100 (≈ 283 µM) | 500 (≈ 1420 µM) | – | – | – | – | – | –
Cc1nn(-c2ccccc2)c(Oc2cccc(C(F)(F)F)c2)c1C1CC(c2ccc(F)cc2)=NN1c1ccc(Br)cc1 (stereo not drawn) | 1.46 (≈ 2.3 µM) | 200 (≈ 315 µM) | 500 (≈ 787 µM) | 1000 (≈ 1570 µM) | 500 (≈ 787 µM) | 250 (≈ 393 µM) | 250 (≈ 393 µM) | 250 (≈ 393 µM) | 91 | 250 (≈ 393 µM)
O=C(N[C@H](CO)[C@H](O)c1ccc([N+](=O)[O-])cc1)C(Cl)Cl [CHLORAMPHENICOL] | – | 50 (≈ 155 µM) | – | – | 50 (≈ 155 µM) | 50 (≈ 155 µM) | 50 (≈ 155 µM) | 50 (≈ 155 µM) | – | 50 (≈ 155 µM)
NYSTATIN | – | – | 100 | 100 | – | – | – | – | – | –
COc1ccc(N2N=C(c3ccc(F)cc3)CC2c2c(C)nn(-c3ccccc3)c2Oc2cccc(F)c2)cc1 (stereo not drawn) | 0.57 (≈ 1.06 µM) | 500 (≈ 932 µM) | > 1000 | 1000 (≈ 1860 µM) | 100 (≈ 186 µM) | 200 (≈ 373 µM) | 500 (≈ 932 µM) | 200 (≈ 373 µM) | 56 | 200 (≈ 373 µM)
COc1ccc(N2N=C(c3ccc(F)cc3)CC2c2c(C)nn(-c3ccccc3)c2Oc2ccc(F)cc2)cc1 (stereo not drawn) | 0.25 (≈ 0.466 µM) | 500 (≈ 932 µM) | 250 (≈ 466 µM) | 500 (≈ 932 µM) | 125 (≈ 233 µM) | 200 (≈ 373 µM) | 500 (≈ 932 µM) | 100 (≈ 186 µM) | 74 | 62.5 (≈ 116 µM)
COc1ccc(N2N=C(c3ccc(F)cc3)CC2c2c(C)nn(-c3ccccc3)c2Oc2ccccc2F)cc1 (stereo not drawn) | 0.65 (≈ 1.21 µM) | 500 (≈ 932 µM) | 250 (≈ 466 µM) | 500 (≈ 932 µM) | 500 (≈ 932 µM) | 500 (≈ 932 µM) | 500 (≈ 932 µM) | 500 (≈ 932 µM) | 22 | 100 (≈ 186 µM)
COc1ccc(N2N=C(c3ccc(F)cc3)CC2c2c(C)nn(-c3ccccc3)c2Oc2cccc(C(F)(F)F)c2)cc1 (stereo not drawn) | 0.3 (≈ 0.511 µM) | 100 (≈ 170 µM) | 500 (≈ 852 µM) | 250 (≈ 426 µM) | 200 (≈ 341 µM) | 200 (≈ 341 µM) | 100 (≈ 170 µM) | 250 (≈ 426 µM) | 52 | 100 (≈ 170 µM)
Cc1nn(-c2ccccc2)c(Oc2ccc(F)cc2)c1C1CC(c2ccc(F)cc2)=NN1c1ccc(Br)cc1 (stereo not drawn) | 0.025 (≈ 0.0427 µM) | 200 (≈ 342 µM) | > 1000 | 500 (≈ 854 µM) | 500 (≈ 854 µM) | 125 (≈ 214 µM) | 200 (≈ 342 µM) | 500 (≈ 854 µM) | 96 | 500 (≈ 854 µM)
CO[C@H]1/C=C/O[C@@]2(C)Oc3c(C)c(O)c4c(O)c(c(/C=N/N5CCN(C)CC5)c(O)c4c3C2=O)NC(=O)/C(C)=C\C=C\[C@H](C)[C@H](O)[C@@H](C)[C@@H](O)[C@@H](C)[C@H](OC(C)=O)[C@@H]1C [RIFAMPIN] | – | – | – | – | – | – | – | – | 98 | –
Cc1nn(-c2ccccc2)c(Oc2ccccc2F)c1C1CC(c2ccc(F)cc2)=NN1c1ccc(F)cc1 (stereo not drawn) | 0.025 (≈ 0.0477 µM) | 250 (≈ 477 µM) | 100 (≈ 191 µM) | 1000 (≈ 1910 µM) | 250 (≈ 477 µM) | 250 (≈ 477 µM) | 200 (≈ 381 µM) | 250 (≈ 477 µM) | 10 | 500 (≈ 953 µM)
CCn1cc(C(=O)O)c(=O)c2cc(F)c(N3CCNCC3)cc21 [NORFLOXACIN] | – | 10 (≈ 31.3 µM) | – | – | 10 (≈ 31.3 µM) | 50 (≈ 157 µM) | 10 (≈ 31.3 µM) | 10 (≈ 31.3 µM) | – | 100 (≈ 313 µM)
